The subject of assay [1] is Rattus norvegicus. The experiment in a line: Percent change in volume of foot edema of test compound to that of positive control was determined at a dose of 31.6 mg/kg in rat; -41/-61. Type of assay: functional.
Assay [2] has as its system Rattus norvegicus. The experiment in a line: Percent change in volume of foot edema of test compound to that of positive control was determined at a dose of 31.6 mg/kg in rat; -90/-83. Type of assay: functional.
Assay [3] deals with Rattus norvegicus. The assay can be described thus: Percent change in volume of foot edema of test compound to that of positive control was determined at a dose of 10 mg/kg in rat; -46/-83. The assay is classed as functional.
Assay [4] has as its system Rattus norvegicus. The assay can be described thus: Percent change in volume of foot edema of test compound to that of positive control was determined at a dose of 3.16 mg/kg in rat; -32/-78. The assay is classed as functional.
Assay [5] deals with Rattus norvegicus. The assay can be described thus: Percent change in volume of foot edema of test compound to that of positive control was determined at a dose of 10 mg/kg in rat; -15/-73. The assay is classed as functional.
The subject of assay [6] is Rattus norvegicus. The assay can be described thus: Percent change in volume of foot edema of test compound to that of positive control was determined at a dose of 31.6 mg/kg in rat; -64/-73. Type of assay: functional.
For assay [7], the system named is Rattus norvegicus. The assay can be described thus: Percent change in volume of foot edema of test compound to that of positive control was determined at a dose of 31.6 mg/kg in rat; -25/-93.
In assay [8] the test system is Rattus norvegicus. The assay can be described thus: Percent change in volume of foot edema of test compound to that of positive control was determined at a dose of 31.6 mg/kg in rat; -57/-83. Type of assay: functional.
The subject of assay [9] is Rattus norvegicus. The assay can be described thus: Percent change in volume of foot edema of test compound to that of positive control was determined at a dose of 10 mg/kg in rat; -39/-72. The assay is classed as functional.
For assay [10], the system named is Rattus norvegicus. The experiment in a line: Percent change in volume of foot edema of test compound to that of positive control was determined at a dose of 31.6 mg/kg in rat; -77/-67. Type of assay: functional.
Assay [11] has as its system Rattus norvegicus. The experiment in a line: Percent change in volume of foot edema of test compound to that of positive control was determined at a dose of 10 mg/kg in rat; -41/-59. Type of assay: functional.
In assay [12] the test system is Rattus norvegicus. The assay can be described thus: Percent change in volume of foot edema of test compound to that of positive control was determined at a dose of 31.6 mg/kg in rat; -42/-81. The assay is classed as functional.
The species entered for assay [13] is Cavia porcellus. The experiment in a line: Dose that protects 50% of guinea pig from collapse was determined in guinea pig anaphylaxis assay. The assay is classed as functional. The conditions noted are these: read-out: PD50. An outline of the steps: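 Guinea pigs dosed by gavage (10 mL/kg) with compound in 0.5% Tween 80/water; reference theophylline 100 mg/kg po. At 1–24 h, exposed in chamber to aerosolized 1% (w/v) egg albumin at 10 L air/min for up to 5 min; protected if no collapse within 5 min. PD50 by Litchfield and Wilcoxon.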

For assay [14], the system named is Rattus norvegicus. The experiment in a line: Percent change in volume of foot edema of test compound to that of positive control was determined at a dose of 10 mg/kg in rat; -73/-59. Type of assay: functional.
Assay [15] concerns Rattus norvegicus. The experiment in a line: Percent change in volume of foot edema of test compound to that of positive control was determined at a dose of 31.6 mg/kg in rat; -87/-67. The assay is classed as functional.
Assay [16] deals with Rattus norvegicus. The experiment in a line: Percent change in volume of foot edema of test compound to that of positive control was determined at a dose of 3.16 mg/kg in rat; -8/-67. Type of assay: functional.
The subject of assay [17] is Rattus norvegicus. The assay can be described thus: Oral Antiallergic activity in the passive foot anaphylaxis (PFA) assay of various amines at the dose of 3.16 mg/kg; -4/-78. The assay is classed as functional.
The subject of assay [18] is Rattus norvegicus. The assay can be described thus: Percent change in volume of foot edema of test compound to that of positive control was determined at a dose of 31.6 mg/kg in rat; -60/-74. Type of assay: functional.
For assay [19], the system named is Rattus norvegicus. The experiment in a line: Percent change in volume of foot edema of test compound to that of positive control was determined at a dose of 10 mg/kg in rat; -54/-72. Type of assay: functional.
The test system of assay [20] is Rattus norvegicus. The assay can be described thus: Percent change in volume of foot edema of test compound to that of positive control was determined at a dose of 31.6 mg/kg in rat; -79/-81. Type of assay: functional.
Assay [21] relates to Rattus norvegicus. The assay can be described thus: Percent change in volume of foot edema of test compound to that of positive control was determined at a dose of 10 mg/kg in rat; -36/-88. Type of assay: functional.
The test system of assay [22] is Rattus norvegicus. The experiment in a line: Percent change in volume of foot edema of test compound to that of positive control was determined at a dose of 10 mg/kg in rat; -40/-81. The assay is classed as functional.
Assay [23] has as its system Rattus norvegicus. The experiment in a line: Percent change in volume of foot edema of test compound to that of positive control was determined at a dose of 3.16 mg/kg in rat; -20/-78. Type of assay: functional.
Assay [24] relates to Rattus norvegicus. The experiment in a line: Percent change in volume of foot edema of test compound to that of positive control was determined at a dose of 31.6 mg/kg in rat; -56/-65. The assay is classed as functional.
The subject of assay [25] is Rattus norvegicus. The experiment in a line: Percent change in volume of foot edema of test compound to that of positive control was determined at a dose of 10 mg/kg in rat; -49/-81. Type of assay: functional.
The subject of assay [26] is Rattus norvegicus. The assay can be described thus: Percent change in volume of foot edema of test compound to that of positive control was determined at a dose of 31.6 mg/kg in rat; -27/-65. The assay is classed as functional.
The subject of assay [27] is Rattus norvegicus. The assay can be described thus: Percent change in volume of foot edema of test compound to that of positive control was determined at a dose of 10 mg/kg in rat; -38/-88. Type of assay: functional.
Assay [28] relates to Rattus norvegicus. The experiment in a line: Percent change in volume of foot edema of test compound to that of positive control was determined at a dose of 31.6 mg/kg in rat; -87/-83. The assay is classed as functional.

From ChEMBL document CHEMBL1124808, “The synthesis and antiallergy activity of 1-(aryloxy)-4-(4-arylpiperazinyl)-2-butanol derivatives” (1990) come the findings set out here.

SMILES strings stand for the structures.

Regarding `CN(CCC(O)COc1ccccc1)CCN(C)c1ccccc1.O=C(O)C(=O)O` (centres undefined), the PFA in assay [1] is -41.

Consider `Cl.NC(=O)c1ccc(OCC(O)CCN2CCN(c3ccccc3)CC2)cc1` (centres undefined), for which the PFA was -90 in [2], -46 in [3] and -32 in [4].

As to `Cl.Cl.N#Cc1ccc(OCC(O)CCN2CCN(c3ccccc3)CC2)cc1` (centres undefined), the PFA in assay [5] is on record as -15; in assay [6] it was -64.

For the compound `CC(=O)c1ccc(OCC(O)CCN2CCN(c3ccccc3)CC2)cc1.Cl.Cl` (centres undefined), the PFA in assay [7] is reported as -25.

On to `CC(C)(C)c1ccc(OCC(O)CCN2CCN(c3ccccc3)CC2)cc1.Cl` (centres undefined), for which the values for the PFA in assay [8] and in [9] were -57 and -39, respectively.

Turning to `Cc1ccc(N2CCN(CCC(O)COc3ccc(F)cc3)CC2)cc1.Cl.Cl` (centres undefined), the figures for the PFA in assay [10] and in assay [11] were -77 and -41, respectively.

Regarding `O=C(O)/C=C\C(=O)O.c1ccc(OCCCCN2CCN(c3ccccc3)CC2)cc1`, in assay [12], the PFA is listed as -42.

As for `Cl.OC(CCN1CCN(c2ccc(Cl)cc2)CC1)COc1ccc(F)cc1` (centres undefined), the ED50 in assay [13] was determined as 7.85 mg/kg. Further, the PFA in assay [14] is recorded as -73; in assay [15], -87; in assay [16] it was -8.

As for `Cc1ccc(N2CCN(CCC(O)COc3ccc(Cl)cc3)CC2)cc1.Cl` (centres undefined), the PFA in assay [17] was -4; in [18], -60; in assay [19] it was -54.

As for `Cc1cc(OCC(O)CCN2CCN(c3ccccn3)CC2)ccc1Cl.Cl.Cl` (centres undefined), the PFA in assay [20] is listed as -79; in assay [21] it was -36.

For the compound `COc1ccc(N2CCN(CCC(O)COc3ccc(Cl)cc3)CC2)cc1.Cl.Cl` (centres undefined), the PFA in assay [22] was -40; in assay [20], -79.

With `OC(CCN1CCN(c2ccccc2)CC1)COc1ccc(Br)cc1` (centres undefined), the values for the PFA in assay [23], in assay [24] and in assay [25] were -20, -56 and -49, respectively.

For the compound `OC(CCN1CCN(c2ccccc2Cl)CC1)COc1ccccc1` (centres undefined), the PFA in assay [26] is -27.

Consider `CC(=O)c1ccc(N2CCN(CCC(O)COc3ccc(F)cc3)CC2)cc1` (centres undefined), for which the PFA in assay [27] was -38; in assay [28], -87.
